# Screens: PubChem, Broad Institute
# Compounds with a hit are over-represented: about 3.1% of the library has one in this group of screens.
# rRNA inh HTS: inhibitors of bacterial rRNA selective over humanized ribosomes | AID 720706 | E. coli WT GFP vs humanized-ribosome RFP mutants, fluorescence, 24 h; stronger effect = lower value; DMSO median 0, no signal -100 | GFP signal change (wild-type ribosome), % (no concentration beside the values) | 1.6% of 350,000 active;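 active means significant combined selectivity score with lowered wild-type GFP, culture density cut under 30%, mutant RFP and density less affected; inactive means any of these conditions unmet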
# miR122 inh: miR-122 inhibition in Huh7 cells; activation (reporter increase), % at 12.5 µM; Huh7 miR-122 Renilla luciferase sensor, 48 h; neutral wells = 0, positive control = 100; 0.3% of 340,000 active;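 active means mean replicate activation score at least 90 and every replicate individually at or above 90; inconclusive means only one of the two criteria met; inactive means neither criterion met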;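 further: higher luciferase means less miR-122 activity so hits act as miR-122 inhibitors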
# Cneo AK release: causes C. neoformans cell lysis; adenylate kinase release luminescence, 4 h; normalised: neutral wells 0, clomiphene wells 100; lysis activity, % at 15 µM; 0.2% of 360,000 active;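 active means mean lysis activity across replicates of at least 80%, whatever share of replicates individually reach that level; inactive means mean lysis activity below 80%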
#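 Material – log-phase Cryptococcus neoformans yeast cells · Input – 5 × 10^6 yeast cells/mL · Medium – fresh YPD growth medium · Doses – single compound concentration per well · Timing – static 4 h at 37 °C with compound, 1 h detection · Detection – adenylate kinase release luminescence · Read-out – signal increase indicating cell lysis · Control set – Clomiphene as positive lysis control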
# E-sel inducer: induces E-selectin expression in human endothelial cells; activation, % at 7.58 µM; HUVEC E-selectin immunofluorescence imaging; normalized: neutral wells 0, TNF-alpha wells 100; P16581; 0.37% of 260,000 active;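 active means mean E-selectin-positive cell signal at least 10% of the positive control, reached in at least 60% of replicates, without over 20% cell loss; inconclusive means no rule given, readout overlaps actives, possibly toxicity-flagged; inactive means the rest, including those meeting only one limit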
# Target sequence (P16581 whole entry, looked up): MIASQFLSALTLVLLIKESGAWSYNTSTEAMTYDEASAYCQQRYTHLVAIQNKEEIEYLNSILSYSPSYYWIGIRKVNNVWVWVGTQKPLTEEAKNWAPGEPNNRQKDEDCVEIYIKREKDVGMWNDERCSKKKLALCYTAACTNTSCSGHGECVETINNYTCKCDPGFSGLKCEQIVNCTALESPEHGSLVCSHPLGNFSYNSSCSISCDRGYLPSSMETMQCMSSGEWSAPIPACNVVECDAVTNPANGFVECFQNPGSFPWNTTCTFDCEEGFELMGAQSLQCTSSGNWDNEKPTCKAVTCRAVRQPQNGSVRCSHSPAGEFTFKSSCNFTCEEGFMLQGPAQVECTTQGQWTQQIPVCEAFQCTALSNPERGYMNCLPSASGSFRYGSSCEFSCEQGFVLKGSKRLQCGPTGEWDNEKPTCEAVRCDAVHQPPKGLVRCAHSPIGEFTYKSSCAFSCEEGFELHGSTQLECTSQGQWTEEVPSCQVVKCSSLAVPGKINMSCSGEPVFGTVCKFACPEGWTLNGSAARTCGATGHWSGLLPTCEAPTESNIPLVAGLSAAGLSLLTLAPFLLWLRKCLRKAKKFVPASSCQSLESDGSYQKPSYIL
#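 assay system = HUVEC, human umbilical vein endothelial cells | input = 3,000 HUVEC seeded per well | medium = EGM-2 growth medium on 0.1% gelatin-coated wells | dosing = one compound dose added by pin transfer | signal = immunofluorescence imaging | read-out basis = % PE-positive cells | control set = TNF-alpha, DMSO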
# DENV2 CPE rescue: protects cells from dengue virus 2 cytopathic effect; 1.7% of 350,000 active; DENV2-infected cells, cytopathic effect rescue, plate reader; CPE inhibition, % at 9.99 µM; in the data active means CPE inhibition above about 20%, passing the limit was not always enough; inconclusive means no clear call, values can overlap the other calls; tested in BHK-21 cells
# A number is an active result; i = inactive; ? = inconclusive; nt = not tested or not shown; ! = not confirmed by another sample; [ ] = dose if it differs, or a comment.
SMILES,rRNA inh HTS,miR122 inh,Cneo AK release,E-sel inducer,DENV2 CPE rescue
CN(C)CCCNC(=O)OC1CC2CC1[C@H]1CCCCN1C2=O (some centres undefined),i,nt,nt,i,47.7
CCCC#Cc1ccc2c(c1)O[C@@H](CN(C)S(=O)(=O)c1cccc(OC)c1)[C@@H](C)CN([C@@H](C)CO)S2(=O)=O,i,i,i,98,i
C[C@H](CO)N1C[C@H](C)[C@@H](CN(C)C(=O)Nc2ccc(F)cc2)Oc2ncc(-c3cccnc3)cc2C1=O,i,i,i,i,i
CCCc1ccc(S(=O)(=O)Nc2ccc(C)c(NS(C)(=O)=O)c2)cc1,i,i,i,i,i
CCCN(CC(=O)Nc1ccc(Cl)cc1Cl)Cc1cc(=O)n2ccsc2n1,-46,i,i,i,i
CCCC(=O)Nc1ccc2c(c1)C(=O)N(C)C[C@@H](OC)[C@@H](C)CN(CCC(F)(F)F)[C@@H](C)CO2,i,nt,i,i,i
CCC(=O)Nc1ccc2c(c1)OC[C@@H](C)N(Cc1ccccc1OC)C[C@@H](C)[C@H](OC)CN(C)C2=O,i,nt,i,i,i
Cc1cc(C)c(S(=O)(=O)N2CCN=C2c2ccccc2)cc1C,nt,100,i,nt,nt
CC(=O)Nc1ccc2c(c1)C(=O)N(C)[C@H]1CC[C@H](CC(=O)Nc3cccc(C(C)C)c3)O[C@@H]1CO2,i,i,i,i,108
CC(C)C#Cc1ccc([C@H]2[C@H](C#N)N(C(=O)C3CCC3)[C@H]2CO)cc1,i,nt,i,i,57.1
O=C(Cc1ccccn1)NCC[C@H]1CC[C@H](NC(=O)Nc2ccccc2)[C@@H](CO)O1,i,nt,i,i,i
CCOC(=O)c1cnc2cc(F)c(F)cc2c1N1CCOCC1,i,i,i,i,i
CO[C@@H]1CN(C)C(=O)c2cc(NS(=O)(=O)c3ccccc3)ccc2OC[C@@H](C)N(C)C[C@H]1C,i,i,i,i,i
COc1cccc(OC)c1C(=O)N1CCN(Cc2c[nH]c3ccccc23)CC1,i,i,i,i,55
COCC(=O)Nc1ccc2c(c1)C(=O)N(C)[C@H]1CC[C@H](CC(=O)OC)O[C@@H]1CO2,i,nt,nt,i,i
COc1ccc(CN(C)C[C@H]2OCCCC[C@H](C)Oc3ccc(NS(=O)(=O)c4ccc(F)cc4)cc3C(=O)N([C@H](C)CO)C[C@H]2C)cc1,i,i,i,nt,33.1
O=C(CN1CCN(C(=O)c2cc(C3CC3)nn2-c2ccccc2)CC1)Nc1ccc(F)cc1,i,i,i,i,i
CCN1C(=O)[C@H]2[C@@H](c3ccc(C)cc3)N3C(=O)N(c4ccc(C)cc4)C(=O)[C@@]3(Cc3ccc(Cl)cc3)[C@H]2C1=O,-28,i,i,i,i
CN1C(c2ccccc2)CCOS1(=O)=O (centres undefined),i,i,i,nt,47.2
O=C(C[C@@H]1CC[C@@H]2NC[C@@H](O)COC[C@H]2O1)Nc1ccccc1,i,i,i,i,i
CSc1ncnc2c1cnn2-c1ccc(C)cc1C,i,i,nt,i,i
COc1ccc(S(=O)(=O)NCC(=O)NCc2cc(=O)n(C)c(=O)n2C)cc1,i,nt,i,nt,57
C[C@@H]1CN([C@H](C)CO)C(=O)c2cccc(NC(=O)Nc3ccccc3)c2O[C@H]1CN(C)CC1CCCCC1,i,i,i,i,i
O=C(C[C@H]1CC[C@@H](NC(=O)c2ccccc2)[C@H](CO)O1)NCc1ccncn1,i,nt,i,i,i
C[C@@H]1CN([C@@H](C)CO)C(=O)c2cccc(NC(=O)NC3CCCCC3)c2O[C@H]1CN(C)CC1CCCCC1,i,i,i,i,44.4
SMILES,rRNA inh HTS,miR122 inh,Cneo AK release,E-sel inducer,DENV2 CPE rescue
C[C@H](CO)N1C[C@H](C)[C@@H](CN(C)Cc2ccc3c(c2)OCO3)Oc2ccc(NC(=O)C3CC3)cc2CC1=O,i,i,i,i,i
Cc1ccc(C(=O)N2CCN(Cc3ccccc3)CC2)o1,i,nt,i,i,i
CCCC#Cc1ccc([C@H]2[C@H](C#N)N(C(=O)C3CC3)[C@H]2CO)cc1,i,nt,i,i,i
CNC[C@H]1Oc2ccc(NS(=O)(=O)c3ccc(C)cc3)cc2CC(=O)N([C@@H](C)CO)C[C@@H]1C,i,i,i,i,i
C[C@H]1CN([C@@H](C)CO)C(=O)CCCn2cc(nn2)CO[C@@H]1CN(C)S(=O)(=O)c1ccc(Oc2ccccc2)cc1,i,i,i,i,35!
C[C@H](CO)N1C[C@H](C)[C@@H](CN(C)Cc2ccncc2)OCCCC[C@H](C)Oc2ccc(N(C)C)cc2C1=O,i,i,i,i,31
CC=Cc1ccc2n(c1=O)C[C@@H]1[C@@H](CO)[C@H](C(=O)NCC(F)(F)F)[C@H]2N1C(C)=O (mixture of isomers),i,i,i,i,76.1
CNC[C@@H]1OCCCC[C@H](C)Oc2ccc(NC(=O)Cc3ccccc3)cc2C(=O)N([C@@H](C)CO)C[C@H]1C,i,i,i,i,44
CCN(CC(=O)NC1CCS(=O)(=O)C1)Cc1nc2c(Br)cc(Br)cc2c(=O)[nH]1 (centres undefined),i,nt,nt,i,nt
Cc1ccc(NC(=O)C2(c3cccs3)CCOCC2)cc1C,i,i,i,nt,26
CN1CCN(c2nc(-c3cccnc3)nc3scc(-c4ccccc4)c23)CC1,-22,i,i,i,i
COc1ccc(S(=O)(=O)Nc2ccc3c(c2)C(=O)N([C@@H](C)CO)C[C@H](C)[C@@H](CN(C)C(=O)Nc2ccc(F)cc2)OCCCC[C@@H](C)O3)cc1,i,i,i,i,i
COc1cc(CNCc2ccccn2)ccc1OCc1ccc(Cl)cc1,i,i,i,nt,nt
O=C(C1CCOCC1)N1CC[C@@H]2[C@H]1c1cc(Br)ccc1N[C@@H]2CO,i,i,87.3,i,i
C[C@@H]1CCCCO[C@@H](CN(C)S(=O)(=O)c2cccs2)[C@@H](C)CN([C@@H](C)CO)C(=O)c2cc(NC(=O)c3ccccc3)ccc2O1,i,i,i,i,i
C[C@H](CO)N1C[C@H](C)[C@@H](CN(C)C(=O)C2CCOCC2)Oc2ncc(-c3ccccc3)cc2C1=O,i,i,i,i,i
C[C@H](CO)N1C[C@H](C)[C@H](CN(C)C(=O)Nc2cccc3ccccc23)OCCCC[C@H](C)Oc2ccc(NC(=O)NC3CCCCC3)cc2C1=O,i,i,i,nt,i
Cc1ccc(C)c(-c2ccc(=O)n(Cc3c(F)cccc3Cl)n2)c1,i,i,i,nt,i
COc1ccc(CNC(=S)Nc2ccc(F)c(Cl)c2)cc1OC,-27,nt,nt,i,i
C[C@H](CO)N1C[C@H](C)[C@@H](CN(C)Cc2ccc3c(c2)OCO3)Oc2ccc(NC(=O)c3ccncc3)cc2CC1=O,i,i,i,i,29
C[C@H]1CN([C@@H](C)CO)C(=O)Cc2cc(NC(=O)CCCCCC(=O)Nc3ccccc3N)ccc2O[C@H]1CN(C)Cc1ccc(Cl)c(Cl)c1,i,i,i,75,i
COC(=O)[C@@]12CCCN1[C@H](c1ccc(-c3ccccc3)cc1)[C@@H]1C(=O)N(C)C(=O)[C@@H]12,i,nt,i,i,65.5
C[C@@H]1CCCCO[C@@H](CN(C)C(=O)Nc2ccc(F)cc2)[C@@H](C)CN([C@@H](C)CO)C(=O)c2cc(NC(=O)Nc3ccc(C(F)(F)F)cc3)ccc2O1,i,nt,nt,i,i
CN(C)CC#Cc1ccc([C@H]2[C@@H](CO)N(C(=O)C3CC3)[C@H]2C#N)cc1,i,nt,i,i,32.5
Cc1cc2oc(=O)cc(-c3ccccc3)c2c(C)c1-c1ccc(CO)cc1,i,i,i,nt,i
C[C@@H](O)C#Cc1cnc2c(c1)C(=O)N([C@@H](C)CO)C[C@H](C)[C@@H](CN(C)CC1CCOCC1)O2,i,i,i,i,i
